Read-outs that look alike come from different tables or passages of the source.
Tests used:
[1] = system: MRC-5 cells; experiment: MTT cell viability assay in MRC-5 cells; assay type: cell-based, human; settings: in words
Procedure, shortened: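 Human fibroblast MRC-5 cells exposed to test compound for 72 h; viability read by MTT (3-(4,5-dimethylthiazol-2-yl)-2,5-diphenyl tetrazolium bromide) assay. CC50 taken as the compound concentration that inhibits cell viability by 50%.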

[2] = system: human prostaglandin E synthase type 2 (PGES-2); settings: cited from earlier work
[3] = system: SARS-CoV-2; settings: virus yield reduction assay, 48 h, infected Vero E6 cells; cited from earlier work
[4] = system: CCoV; settings: dog, po, 1 mg/kg; cited from earlier work
[5] = system: SARS-CoV-2; settings: 4-day cytopathic effect protection assay, Vero E6 cells; cited from earlier work
[6] = system: SARS-CoV-2/NL/2020; experiment: Plaque reduction assay; assay type: cell-based; settings: for dose-dependent inhibitory activity: any of the tested SARS-CoV-2 strains, up to 50 μM
[7] = system: HCoV-229E; experiment: microbe, parasite or virus in culture; assay type: cell-based; settings: Human coronavirus 229E, MRC5, read-out: EC50 (CI)

Structure (SMILES): COc1ccc2c(c1)c(CC(=O)NCCCCCCC(=O)N[C@H](C(=O)N1C[C@H](O)C[C@H]1C(=O)N[C@@H](C)c1ccc(-c3scnc3C)cc1)C(C)(C)C)c(C)n2C(=O)c1ccc(Cl)cc1 [Compound 3, (2S,4R)-1-((S)-2-(7-(2-(1-(4-chlorobenzoyl)-5-methoxy-2-methyl-1H-indol-3-yl)acetamido)heptanamido)-3,3-dimethylbutanoyl)-4-hydroxy-N-((S)-1-(4-(4-methylthiazol-5-yl)phenyl)ethyl)pyrrolidine-2-carboxamide]
- cytotoxicity [1]: did not show significant cytotoxicity

Structure (SMILES): COc1ccc2c(c1)c(CC(=O)O)c(C)n2C(=O)c1ccc(Cl)cc1 [INM, Indomethacin]
- PGES-2 inhibition [2]: low nanomolar range
- EC50 [3]: 100 µM
- in vivo antiviral efficacy [4]: in vivo antiviral efficacy
- EC50 [5]: > 400 µM

Structure (SMILES): COc1ccc2c(c1)c(CC(=O)NCCCCC(=O)N[C@H](C(=O)N1C[C@H](O)C[C@H]1C(=O)N[C@@H](C)c1ccc(-c3scnc3C)cc1)C(C)(C)C)c(C)n2C(=O)c1ccc(Cl)cc1 [Compound 2, (2S,4R)-1-((S)-2-(5-(2-(1-(4-chlorobenzoyl)-5-methoxy-2-methyl-1H-indol-3-yl)acetamido)pentanamido)-3,3-dimethylbutanoyl)-4-hydroxy-N-((S)-1-(4-(4-methylthiazol-5-yl)phenyl)ethyl)pyrrolidine-2-carboxamide]
- dose-dependent inhibitory activity [6]: did not show dose-dependent inhibitory activity

Structure (SMILES): COc1ccc2c(c1)c(CC(=O)NCCN1CCN(C(=O)CCC(=O)N[C@H](C(=O)N3C[C@H](O)C[C@H]3C(=O)N[C@@H](C)c3ccc(-c4scnc4C)cc3)C(C)(C)C)CC1)c(C)n2C(=O)c1ccc(Cl)cc1 [Compound 5, (2S,4R)-1-((S)-2-(4-(4-(2-(2-(1-(4-chlorobenzoyl)-5-methoxy-2-methyl-1H-indol-3-yl)acetamido)ethyl)piperazin-1-yl)-4-oxobutanamido)-3,3-dimethylbutanoyl)-4-hydroxy-N-((S)-1-(4-(4-methylthiazol-5-yl)phenyl)ethyl)pyrrolidine-2-carboxamide]
- EC50 [7]: 3.4 µM
- cytotoxicity [1]: did not show significant cytotoxicity

Structure (SMILES): COc1ccc2c(c1)c(CC(=O)NCCOCCOCC(=O)N[C@H](C(=O)N1C[C@H](O)C[C@H]1C(=O)N[C@@H](C)c1ccc(-c3scnc3C)cc1)C(C)(C)C)c(C)n2C(=O)c1ccc(Cl)cc1 [Compound 4, (2S,4R)-1-((S)-2-(tert-butyl)-14-(1-(4-chlorobenzoyl)-5-methoxy-2-methyl-1H-indol-3-yl)-4,13-dioxo-6,9-dioxa-3,12-diazatetradecanoyl)-4-hydroxy-N-((S)-1-(4-(4-methylthiazol-5-yl)phenyl)ethyl)pyrrolidine-2-carboxamide]
- dose-dependent inhibitory activity [6]: did not show dose-dependent inhibitory activity
- activity in PRA ([6]; in words): not active

Source: PMC8416298 (European Journal of Medicinal Chemistry, 2021)
